From ChEMBL document CHEMBL1165977, “Novel analogues of Istaroxime, a potent inhibitor of Na(+),K(+)-ATPase: Synthesis, structure-activity relationship and 3D-quantitative structure-activity relationship of derivatives at position 6 on the androstane scaffold” (Bioorg Med Chem, 2010)

How the values were obtained:
[1] = Inhibition of dog kidney Na+K+-ATPase assessed as hydrolysis of [32P]ATP; design: species or system Canis lupus familiaris
Procedure, shortened: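 Dog kidney Na+,K+-ATPase, isolated and purified by the Jørgensen method. Enzyme activity was read as % hydrolysis of 32P-ATP with versus without test compound. IC50 was obtained by nonlinear least-squares curve fitting, as the mean of two or three experiments.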

Cavia porcellus [2] = experiment: Positive inotropic activity in guinea pig atria assessed as increase in […] at 0.16 ml/min, iv; format: functional
Cavia porcellus [3] = species on record: Cavia porcellus; experiment: Positive inotropic activity in electrically driven guinea pig atria assessed as maximal concentration required to increase in […]; format: functional
Cavia porcellus [4] = experiment: Toxicity in guinea pig assessed as death at 0.16 ml/min, iv up to 90 mins; format: organism-based; conditions: in vivo, 1.5 h
Procedure, shortened: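 Anesthetized guinea pigs with a jugular vein cannula and an intubated trachea for spontaneous respiration. After stabilization, drug was infused iv at 0.16 mL/min until death or for up to 90 min. Vehicle was DMSO diluted in physiological solution to 1% DMSO final. Read-out was +dP/dt_max. ED80 (dose raising +dP/dt_max by 80%) came from the dose–response, and the doses giving maximum inotropy and death were recorded, giving the lethal dose/ED80 ratio.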

Cavia porcellus [5] = experiment: Positive inotropic activity in iv dosed guinea pig atria assessed as concentration required to increase in […]; format: functional

Structure (SMILES) | IC50 [1] [nM] | other results
C[C@]12CC/C(=N\OCCN)C[C@@H]1[C@H](O[N+](=O)[O-])C[C@@H]1[C@@H]2CC[C@]2(C)C(=O)CC[C@@H]12 | 2900 | –
CNCCCO/N=C1\CC[C@@]2(C)[C@H](C1)[C@@H](COC)C[C@@H]1[C@@H]2CC[C@]2(C)C(=O)CC[C@@H]12 | 2000 | –
C=CCO/N=C1\C[C@@H]2[C@H](CC[C@]3(C)C(=O)CC[C@@H]23)[C@@]2(C)CC/C(=N\OCCN)C[C@H]12 | 43000 | –
COC(=O)/C=C1\C[C@@H]2[C@H](CC[C@]3(C)C(=O)CC[C@@H]23)[C@@]2(C)CC/C(=N\OCCN)C[C@H]12 | 64000 | –
COC[C@@H]1C[C@@H]2[C@H](CC[C@]3(C)C(=O)CC[C@@H]23)[C@@]2(C)CC/C(=N\OCCN)C[C@H]12 | 3000 | –
COC[C@H]1C[C@@H]2[C@H](CC[C@]3(C)C(=O)CC[C@@H]23)[C@@]2(C)CC/C(=N\OCCN)C[C@H]12 | 500 | –
C[C@]12CC/C(=N\OCCN)C[C@@H]1[C@@]1(CO1)C[C@@H]1[C@@H]2CC[C@]2(C)C(=O)CC[C@@H]12 | 910 | –
C[C@]12CC/C(=N\O[C@@H]3CCNC3)C[C@@H]1/C(=N/O)C[C@@H]1[C@@H]2CC[C@]2(C)C(=O)CC[C@@H]12.Cl | 16 | Emax (Cavia porcellus [2]): 144%; Activity (Cavia porcellus [3]): 4.3 µM/g; Activity (Cavia porcellus [4]): Non-toxic; ED80 (Cavia porcellus [5]): 1.5 µM/g
CO/N=C1\C[C@@H]2[C@H](CC[C@]3(C)C(=O)CC[C@@H]23)[C@@]2(C)CC/C(=N\O[C@@H]3CCNC3)C[C@H]12 | 18 | –
C[C@]12CC/C(=N\O[C@@H]3CCNC3)C[C@@H]1[C@@H](CCO)C[C@@H]1[C@@H]2CC[C@]2(C)C(=O)CC[C@@H]12.Cl | 58 | Emax (Cavia porcellus [2]): 183%; Activity (Cavia porcellus [3]): 5.1 µM/g; Activity (Cavia porcellus [4]): Non-toxic; ED80 (Cavia porcellus [5]): 1.9 µM/g
C[C@]12CC/C(=N\OCCN)C[C@@H]1[C@]1(CO1)C[C@@H]1[C@@H]2CC[C@]2(C)C(=O)CC[C@@H]12 | 870 | –
C[C@]12CC/C(=N\O[C@@H]3CCNC3)C[C@@H]1[C@@H](CO)C[C@@H]1[C@@H]2CC[C@]2(C)C(=O)CC[C@@H]12 | 26 | –
CNCCCO/N=C1\CC[C@@]2(C)[C@H](C1)C1(CC1)C[C@@H]1[C@@H]2CC[C@]2(C)C(=O)CC[C@@H]12 | 1300 | –
CNCCCO/N=C1\CC[C@@]2(C)[C@H](C1)C(=O)C[C@@H]1[C@@H]2CC[C@]2(C)C(=O)CC[C@@H]12 | 250 | –
C=C1C[C@@H]2[C@H](CC[C@]3(C)C(=O)CC[C@@H]23)[C@@]2(C)CC/C(=N\OCCCNC)C[C@H]12 | 570 | –
C[C@]12CC/C(=N\OCCN)C[C@@H]1[C@@H](C#N)C[C@@H]1[C@@H]2CC[C@]2(C)C(=O)CC[C@@H]12 | 1100 | –
COC(=O)[C@H]1C[C@@H]2[C@H](CC[C@]3(C)C(=O)CC[C@@H]23)[C@@]2(C)CC/C(=N\OCCN)C[C@H]12 | 410 | –
C[C@]12CC/C(=N\OCCN)C[C@@H]1[C@@H](C(N)=O)C[C@@H]1[C@@H]2CC[C@]2(C)C(=O)CC[C@@H]12 | 630 | –
C#C[C@H]1C[C@@H]2[C@H](CC[C@]3(C)C(=O)CC[C@@H]23)[C@@]2(C)CC/C(=N\OCCCNC)C[C@H]12 | 1200 | –
CNCCCO/N=C1\CC[C@@]2(C)[C@H](C1)[C@@H](C(N)=O)C[C@@H]1[C@@H]2CC[C@]2(C)C(=O)CC[C@@H]12 | 1900 | –
CNCCCO/N=C1\CC[C@@]2(C)[C@H](C1)[C@@H](C(=O)OC)C[C@@H]1[C@@H]2CC[C@]2(C)C(=O)CC[C@@H]12 | 4000 | –
CO[C@@H]1C[C@@H]2[C@H](CC[C@]3(C)C(=O)CC[C@@H]23)[C@@]2(C)CC/C(=N\OCCN)C[C@H]12 | 1500 | –
C[C@]12CC/C(=N\OCCN)C[C@@H]1[C@@H](O)C[C@@H]1[C@@H]2CC[C@]2(C)C(=O)CC[C@@H]12 | 520 | –
C[C@]12CC/C(=N\OCCN)C[C@@H]1[C@H](O)C[C@@H]1[C@@H]2CC[C@]2(C)C(=O)CC[C@@H]12 | 2100 | –
C=C1C[C@@H]2[C@H](CC[C@]3(C)C(=O)CC[C@@H]23)[C@@]2(C)CC/C(=N\OCCN)C[C@H]12 | 42 | –

Structure (SMILES) | IC50 [1] [nM] | other results
C[C@]12CC/C(=N\OCCN)C[C@@H]1[C@@H](C(=O)O)C[C@@H]1[C@@H]2CC[C@]2(C)C(=O)CC[C@@H]12 | 16000 | –
C[C@]12CC/C(=N\OCCN)C[C@@H]1C(=C(F)F)C[C@@H]1[C@@H]2CC[C@]2(C)C(=O)CC[C@@H]12 | 190 | –
C/C=C1\C[C@@H]2[C@H](CC[C@]3(C)C(=O)CC[C@@H]23)[C@@]2(C)CC/C(=N\OCCN)C[C@H]12 | 1100 | –
C[C@]12CC/C(=N\OCCN)C[C@@H]1C1(CC1)C[C@@H]1[C@@H]2CC[C@]2(C)C(=O)CC[C@@H]12 | 850 | –
C[C@H]1C[C@@H]2[C@H](CC[C@]3(C)C(=O)CC[C@@H]23)[C@@]2(C)CC/C(=N\OCCN)C[C@H]12.Cl | 300 | Emax (Cavia porcellus [2]): 203%; Activity (Cavia porcellus [3]): 5.8 µM/g; Activity (Cavia porcellus [4]): Non-toxic; ED80 (Cavia porcellus [5]): 3.1 µM/g
C=C[C@H]1C[C@@H]2[C@H](CC[C@]3(C)C(=O)CC[C@@H]23)[C@@]2(C)CC/C(=N\OCCN)C[C@H]12 | 530 | –
C#C[C@H]1C[C@@H]2[C@H](CC[C@]3(C)C(=O)CC[C@@H]23)[C@@]2(C)CC/C(=N\OCCN)C[C@H]12.Cl | 200 | Emax (Cavia porcellus [2]): 163%; Activity (Cavia porcellus [3]): 9.9 µM/g; Activity (Cavia porcellus [4]): Non-toxic; ED80 (Cavia porcellus [5]): 4.6 µM/g
C[C@@H]1C[C@@H]2[C@H](CC[C@]3(C)C(=O)CC[C@@H]23)[C@@]2(C)CC/C(=N\OCCN)C[C@H]12 | 6000 | –
CO/N=C1\C[C@@H]2[C@H](CC[C@]3(C)C(=O)CC[C@@H]23)[C@@]2(C)CC/C(=N\OCCN)C[C@H]12.Cl | 17 | Emax (Cavia porcellus [2]): 183%; Activity (Cavia porcellus [3]): 5.8 µM/g; Activity (Cavia porcellus [4]): Non-toxic; ED80 (Cavia porcellus [5]): 2.4 µM/g
CCO/N=C1\C[C@@H]2[C@H](CC[C@]3(C)C(=O)CC[C@@H]23)[C@@]2(C)CC/C(=N\OCCN)C[C@H]12 | 1700 | –
C[C@]12CC/C(=N\O[C@@H]3CCNC3)C[C@@H]1[C@@H](O[N+](=O)[O-])C[C@@H]1[C@@H]2CC[C@]2(C)C(=O)CC[C@@H]12 | 380 | –
C[C@]12CC/C(=N\OCCN)C[C@@H]1/C(=C/C#N)C[C@@H]1[C@@H]2CC[C@]2(C)C(=O)CC[C@@H]12 | 1700 | –
C[C@H]1C[C@@H]2[C@H](CC[C@]3(C)C(=O)CC[C@@H]23)[C@@]2(C)CC/C(=N\O[C@@H]3CCNC3)C[C@H]12 | 340 | –
C[C@]12CC/C(=N\OCCN)C[C@@H]1[C@@H](CO)C[C@@H]1[C@@H]2CC[C@]2(C)C(=O)CC[C@@H]12.Cl | 180 | Emax (Cavia porcellus [2]): 166%; Activity (Cavia porcellus [3]): 7.4 µM/g; Activity (Cavia porcellus [4]): Non-toxic; ED80 (Cavia porcellus [5]): 1.8 µM/g
C[C@]12CC/C(=N\OCCN)C[C@@H]1[C@H](CO)C[C@@H]1[C@@H]2CC[C@]2(C)C(=O)CC[C@@H]12 | 1600 | –
C#C[C@H]1C[C@@H]2[C@H](CC[C@]3(C)C(=O)CC[C@@H]23)[C@@]2(C)CC/C(=N\O[C@@H]3CCNC3)C[C@H]12.Cl | 110 | Emax (Cavia porcellus [2]): 147%; Activity (Cavia porcellus [3]): 6 µM/g; Activity (Cavia porcellus [4]): Non-toxic; ED80 (Cavia porcellus [5]): 3.7 µM/g
CC(=O)N[C@H]1C[C@@H]2[C@H](CC[C@]3(C)C(=O)CC[C@@H]23)[C@@]2(C)CC/C(=N\OCCN)C[C@H]12 | 45000 | –
C=C1C[C@@H]2[C@H](CC[C@]3(C)C(=O)CC[C@@H]23)[C@@]2(C)CC/C(=N\O[C@@H]3CCNC3)C[C@H]12 | 46 | –
C[C@]12CC/C(=N\OCCN)C[C@@H]1/C(=C/CO)C[C@@H]1[C@@H]2CC[C@]2(C)C(=O)CC[C@@H]12 | 770 | –
C[C@]12CC/C(=N\O[C@@H]3CCNC3)C[C@@H]1C(=C(F)F)C[C@@H]1[C@@H]2CC[C@]2(C)C(=O)CC[C@@H]12.Cl | 21 | Emax (Cavia porcellus [2]): 244%; Activity (Cavia porcellus [3]): 18 µM/g; Activity (Cavia porcellus [4]): Non-toxic; ED80 (Cavia porcellus [5]): 6.7 µM/g
C[C@]12CC/C(=N\O[C@@H]3CCNC3)C[C@@H]1C1(CC1)C[C@@H]1[C@@H]2CC[C@]2(C)C(=O)CC[C@@H]12 | 220 | –
COC[C@H]1C[C@@H]2[C@H](CC[C@]3(C)C(=O)CC[C@@H]23)[C@@]2(C)CC/C(=N\O[C@@H]3CCNC3)C[C@H]12.O=C(O)/C=C/C(=O)O | 320 | Emax (Cavia porcellus [2]): 201%; Activity (Cavia porcellus [3]): 12 µM/g; Activity (Cavia porcellus [4]): Non-toxic; ED80 (Cavia porcellus [5]): 6.8 µM/g
CNCCCO/N=C1\CC[C@@]2(C)[C@H](C1)/C(=N/OC)C[C@@H]1[C@@H]2CC[C@]2(C)C(=O)CC[C@@H]12 | 330 | –
CCO[C@H]1C[C@@H]2[C@H](CC[C@]3(C)C(=O)CC[C@@H]23)[C@@]2(C)CC/C(=N\OCCN)C[C@H]12 | 3100 | –
C[C@]12CC/C(=N\O[C@@H]3CCNC3)C[C@@H]1C(=O)C[C@@H]1[C@@H]2CC[C@]2(C)C(=O)CC[C@@H]12 | 26 | –
